Screening data from PubChem BioAssay.
Compounds with a hit are over-represented: about 1.5% of the library has one in this group of screens.
NR2E3 ag-1: activates human NR2E3 receptor. hit rate 0.35% among 360,000. CHO-S Gal4-NCOR/VP16-NR2E3 two-hybrid, luciferase. AID 602229. inhibition of corepressor binding, % at 3.98 µM. Q9Y5X4;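 active = inhibition above the mean of all tested compounds plus 3 SD, cut at about 70% in these data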;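 also: higher means lower luciferase signal from less NR2E3 corepressor binding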
697 NFkB inh: inhibitors of the PMA/ionomycin-induced NF-kB reporter in 697 B cells; 697 B-cell NF-kB luciferase reporter, 16 h; inhibition, % at 4 µM; hit rate 0.33% among 330,000; in the data active = inhibition above about 35%
GASC-1 inh: blocks human GASC-1 demethylase activity; inhibition, % at 2.35 µM; Q9H3R0; GST-JMJD2C(1-420) H3K9me3 demethylation, DELFIA europium; hit rate 0.069% among 330,000;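 active = more than half of a compound's replicate wells show inhibition beyond 50%, single wells judged on their own value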;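 also: signal counts dimethyl H3K9 product captured on neutravidin plate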
Jurkat NFkB inh: lowers PMA/ionomycin-induced NF-kB signal in Jurkat cells | inhibition, % at 4 µM | hit rate 0.53% among 330,000 | PMA/ionomycin-induced NF-kB luciferase reporter, luminescence; in the data active = inhibition above about 50%
GalR3 antagonist: antagonists of human GalR3; HEK293 GalR3-CNG cAMP membrane potential fluorescence; galR3 body fused to GalR1 C-terminus; hit rate 0.44% among 360,000; inhibition, % at 3 µM; AID 651719;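 active = inhibition above the screen-wide average plus 3 SD, cut at about 13% in these data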;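 also: forskolin and galanin both at EC90 stimulate the cells; cAMP rise reported by CNG channel membrane potential dye signal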
Target sequence (O60755 1-299 limits assumed): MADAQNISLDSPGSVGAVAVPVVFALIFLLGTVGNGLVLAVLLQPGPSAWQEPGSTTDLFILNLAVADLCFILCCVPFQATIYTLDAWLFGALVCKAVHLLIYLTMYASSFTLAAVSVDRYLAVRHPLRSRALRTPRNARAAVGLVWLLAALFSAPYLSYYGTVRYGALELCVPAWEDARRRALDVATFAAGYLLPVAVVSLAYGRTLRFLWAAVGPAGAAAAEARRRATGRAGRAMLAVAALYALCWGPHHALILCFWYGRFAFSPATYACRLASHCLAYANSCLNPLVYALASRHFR
NR2E3 ag-2: agonists of human nuclear receptor NR2E3. Q9Y5X4. GST-NR2E3/biotin-RetCOR TR-FRET, 1536-well. inhibition of corepressor binding, % at 4.78 µM. hit rate 0.12% among 320,000. AID 2300;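 active = percent inhibition above the cutoff of mean plus 3 SD of all tested compounds, set per screening campaign, cut at about 20% in these data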
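Material: NR2E3–RetCOR corepressor complex | Quantity: 1.35 nM GST-tagged NR2E3 final | Schedule: 5 h at 4 °C | Replication: Singlicate compound wells | Reagent: RetCOR corepressor, biotinylated, 7 nM | Controls: Biotin wells as high control, 0.6% DMSO wells as low control | Signal: TR-FRET, Eu(K)-anti-GST donor, streptavidin-D2 acceptor, ex 340, em 617/671 nm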
GalR3 conf: GalR3 (human) antagonism, confirmation. hit rate 59% among 1,600. inhibition, % at 3 µM. shares compounds with GalR3 antagonist. HEK293 GalR3 CNG cAMP biosensor, membrane potential fluorescence; galR3 fused to GalR1 carboxy tail; challenged with forskolin and galanin at EC90;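 active = inhibition above the primary screen's cutoff, the mean inhibition of all screened compounds plus 3 SD, cut at about 13% in these data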
CNG parental: acts as nonspecific agonist in parental HEK-CNG cells | shares compounds with GalR3 antagonist | HEK293-CNG parental cells, cAMP membrane potential fluorescence; normalised: DMSO wells 0%, forskolin wells 100% | activation, % at 3 µM | hit rate 10% among 1,600 | AID 652268; in the data active = activation above about 1.3%
Hits are given with their value; i = inactive; nt = no result shown.

SMILES	NR2E3 ag-1	697 NFkB inh	GASC-1 inh	Jurkat NFkB inh	GalR3 antagonist	NR2E3 ag-2	GalR3 conf	CNG parental
COC(CNS(=O)(=O)c1ccc(S(=O)(=O)N2CCCC2)cc1)OC	i	i	i	i	13	i	i	i
O=C(Oc1ccc(Br)cc1C(=O)/C=C/c1ccccc1F)c1ccco1	i	i	i	i	24	i	i	i
COc1ccc(-c2cc(CNC(=O)CN3CCN(C)CC3)on2)cc1	i	i	i	i	13.3	i	i	i
CN(C)c1ccc(CC(=O)N2CCCC(c3cc(C(=O)Nc4ccc(C(C)(C)C)cc4)no3)C2)cc1 (configuration not stated)	i	nt	nt	nt	49	nt	109	i
COc1ccc(-n2c(Cc3ccccc3)nnc2SCc2ccc([N+](=O)[O-])cc2)cc1	i	i	i	i	i	i	nt	nt
CC(=O)c1cccc(NS(=O)(=O)c2ccc(C(=O)Nc3ccccc3)cc2)c1	75.0	i	i	i	55.6	i	71.0	i
Oc1ccc2ccccc2c1N=Nc1ccccc1F	i	i	i	i	i	i	nt	nt
CCN(CC)S(=O)(=O)c1cc(NC(=O)CNc2cccc(S(=O)(=O)N3CCOCC3)c2)ccc1C	i	i	i	i	93.3	i	116.3	i
O=C(Cc1ccsc1)N1CCc2c([nH]c3ccccc23)C1c1ccccn1 (configuration not stated)	i	i	i	i	16	i	i	i
C[N+](C)(C)C/C=C1/COCO1	i	i	i	i	20	i	13	i
COc1ccc(N2CCN(S(=O)(=O)c3ccc4c(c3)CC(C)N4C(=O)C3CC3)CC2)cc1 (configuration not stated)	i	i	i	i	i	i	nt	nt
O=[N+]([O-])c1c(Nc2ccccc2O)cc(Cl)c2nonc12	i	i	i	i	40	nt	41	i
CC(=O)c1ccc(N=Nc2ccc(N(C)C)cc2)cc1	i	i	i	i	i	i	nt	nt
CCN(C[C@H]1N[C@@](Cc2ccccc2)(C(=O)OC)[C@H]2C(=O)N(Cc3ccccc3)C(=O)[C@@H]12)C(=O)Nc1ccc(Cl)cc1	i	i	i	i	i	nt	nt	nt
COc1cc(C)nc(NC(=O)NC(=O)c2ccc(C(F)(F)F)cc2)n1	i	i	i	i	i	i	nt	nt
O=C(Nc1ccc(Cl)cc1)c1cccc(N2C(=O)C3C4CCC(C4)C3C2=O)c1 (configuration not stated)	i	i	i	i	92.0	i	i	i
O=C(c1cccs1)N1CCN(c2ccc([N+](=O)[O-])cc2F)CC1	i	i	i	i	i	i	nt	nt
CCC(C)(C)n1nnnc1CN(Cc1cc2cc(OC)c(OC)cc2[nH]c1=O)C1CCCC1	i	i	i	i	18	i	i	i
CCN(CC)Cc1nc2c(c(=O)[nH]1)C(CC)(CC)Cc1ccccc1-2	i	i	i	i	i	i	nt	nt
CC(=O)c1cccc(CN2CCN(CC=C(C)C)C(CCO)C2)c1 (configuration not stated)	i	i	i	i	16	i	i	i
CC(=O)c1ccc(OCCCC(=O)Nc2ccc(Cl)c(S(=O)(=O)N3CCOCC3)c2)cc1	i	nt	nt	nt	87	nt	93	i
CC(C)CN(C(=O)COC(=O)c1ccc(Br)o1)c1c(N)n(Cc2ccccc2)c(=O)[nH]c1=O	i	i	i	i	i	i	nt	nt
COc1ccc(CC2(CO)CCN(Cc3ccc(OC(F)(F)F)cc3)CC2)cc1	i	i	i	i	16.5	i	i	1.8
CC(C)Nc1ncnc2c1ncn2[C@H]1CN(Cc2ccc(F)cc2)C[C@@H](CO)O1	i	nt	nt	nt	i	nt	nt	nt
Cc1cc(NC(=O)C(C)SCC(=O)N(C)CC(=O)Nc2ccccc2Br)no1 (configuration not stated)	i	i	i	i	i	i	nt	nt
SMILES	NR2E3 ag-1	697 NFkB inh	GASC-1 inh	Jurkat NFkB inh	GalR3 antagonist	NR2E3 ag-2	GalR3 conf	CNG parental
CN1C[C@@H](CO)O[C@@H](n2cnc3c(N4CCOCC4)ncnc32)C1	i	nt	nt	nt	i	nt	nt	nt
Cc1ccc(/C(N)=N/OC(=O)CCC2CCCC2)cc1	i	i	i	i	13.4	i	i	i
COC(=O)c1c(-c2ccc(OC)cc2)sc2cc3c(cc12)OCO3	i	i	i	i	13	i	18	i
CCC(C)NC(=O)C1CCC(CNS(=O)(=O)c2ccc3c(c2)N(C(C)=O)CCO3)CC1 (configuration not stated)	i	i	i	i	i	i	nt	nt
CCc1ccc(-c2cc(C)no2)cc1S(=O)(=O)NCc1ccccc1OC	i	i	i	i	i	i	nt	nt
COc1ccc2[nH]c(-c3cccc(F)c3)cc(=O)c2c1	i	i	i	i	i	i	nt	nt
O=[N+]([O-])c1ccc(/C=C/c2ccc3cccc(O)c3n2)cc1	i	i	i	i	i	i	nt	nt
CCCCC(=O)N/N=C/c1ccc(N2CCOCC2)c([N+](=O)[O-])c1	i	nt	i	nt	14	i	i	i
CC(C)(C)N(Cc1ccccc1)C(=O)COC(=O)C1CC(=O)N(Cc2ccccc2)C1 (configuration not stated)	i	nt	nt	nt	i	nt	nt	nt
COc1ccc(Cl)cc1NC(=O)COC(=O)CCNS(=O)(=O)c1cccs1	i	i	nt	i	i	nt	nt	nt
COC(=O)[C@]12C[C@H](CC(=O)NCC34CC5CC(CC(C5)C3)C4)C(=O)N(Cc3ccccc3)C1=C[C@H](C(C)C)O[C@@H]2C1CC1	nt	nt	nt	nt	i	nt	nt	nt
COCOCCn1cc(CN2CCS(=O)(=O)N(Cc3ccc(-c4ccc(OC)cc4)cc3)C(C)C2=O)nn1 (configuration not stated)	i	nt	nt	nt	i	nt	nt	nt
Nc1ccn([C@@H]2O[C@H](CNCc3ccc(C#CCCO)cc3)[C@@H](O)[C@H]2O)c(=O)n1	i	nt	nt	nt	i	nt	nt	nt
CCCCNc1ncnc2c1cnn2-c1ccccc1	i	i	i	i	i	i	nt	nt
CCOC(=O)C[N+]1(C)CCN(C(C)=O)CC1	i	i	i	i	13.4	i	i	i
O=C(Nc1cccc(Br)c1)c1ccc(Cl)c(S(=O)(=O)N2CCOCC2)c1	i	i	i	i	88	i	100	i
CCn1cc(C(=O)O)c(=O)c2cc(F)c(N3CCN(C(=S)NC(=O)c4ccc(OC)cc4)CC3)cc21	i	i	i	i	i	i	nt	nt
COc1ccc(CNC(=O)c2cnn3c(C(F)F)cc(C)nc23)cc1OC	i	i	i	i	14.6	i	20.3	i
Cc1ccc(-n2c(SCc3ccc(C#N)cc3)nnc2-c2ccccn2)cc1	i	i	i	i	13.3	i	i	i
